Experimental data as given in PubChem BioAssay.
Calls of active or inactive are those of the source.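 How the source made its calls, unless noted: active means viability at or below 30% in both replicate assays; inconclusive means viability at or below 30% in just one of the two assays; inactive means the rest.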

Legend:
[1] = reducers of endogenous Her2 protein level, primary screen, SKBR3 breast tumor cells, AlphaScreen, ATP viability (AID 461;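 active means Her2 level under about 52% in both replicate screens, with viability over 70% of control, limit read from the data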;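 on Her2 level: lower value means less Her2 protein in the cells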;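 on viability: percent of carrier control wells set as 100% viability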); settings: 18-24 h, measured here: SKBR3 viability, ATP luminescence, at 10 µM
[2] = target: Receptor tyrosine-protein kinase erbB-2 (Homo sapiens) (UniProt P04626); test: as above; settings: 18-24 h, at 10 µM, stronger effect = lower value
[3] = SK-BR-3 cell growth inhibitors, pilot screen, 24 h, human (AID 572;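 active means viability at or below 10% of carrier control in both of two separate runs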;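 further: compound exposure lasted between 18 and 24 h rather than exactly 24 h; 100% = carrier-treated control wells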); settings: SK-BR-3 viability, CellTiter-Glo luminescence, at 10 µM, stronger effect = lower value
[4] = HUVEC growth inhibition – cell-based, human, primary screen (AID 575); settings: HUVEC proliferation, CellTiter-Glo luminescence, 72 h; at 10 µM; stronger effect = lower value;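 further: 100% = median of untreated cell wells with 0.1% DMSO on each plate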
Outline: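 System: primary human umbilical vein endothelial cells; Quantity: 1250 endothelial cells in each well; Buffer or medium: supplemented EBM, 2% fetal bovine serum; Doses: one dose, 10 µM final, 0.1% DMSO; Incubation: 72 h compound incubation; Technique: ATP-based CellTiter-Glo luminescent read; Evaluation: percent of median DMSO-control luminescence; Controls: vehicle and MePR control wells.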

[5] = growth inhibitors of H69AR lung tumor, primary screen, human, duplicate replicates (AID 580;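 active means viability at or under a set limit in both replicates, limit being median viability minus 3 SD, cut at about 48% in these data, passing the limit was not always enough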;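 further: 100% = mean luminescence of untreated wells and 0% = no signal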); settings: H69AR lung tumor cells viability, ATP luminescence, 72 h; at 10 µM; stronger effect = lower value
[6] = reversal of MRP1-mediated doxorubicin resistance, pilot screen, H69AR cells, doxorubicin co-treatment (AID 601;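 active means viability loss from added drug above about 55%, and viability with drug at most 40%, in both replicates, limit read from the data, passing the limit was not always enough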); settings: CellTiter-Glo, 72 h, at 10 µM; for differential viability (reversal): stronger effect = higher value
[7] = 384-well plate pilot, post-Golgi transport modulator project, inhibition of yeast transport mutant growth (AID 636; in the data active means inhibition above about 31%); settings: absorbance 615 nm, about 18 h, stronger effect = higher value
[8] = growth suppression of yeast trafficking mutant, preliminary HTS, modulators of trafficking downstream of Golgi apparatus project, 1536-format plate, OD 615 nm (AID 637; in the data active means inhibition above about 30%); settings: yeast transport mutant growth, absorbance 615 nm, 18 h; stronger effect = higher value
[9] = H69AR cells + 2 uM doxorubicin, measured here: viability with 2 uM doxorubicin, stronger effect = lower value
[10] = H69AR cells, compound alone cytotoxicity

Chain of Receptor tyrosine-protein kinase erbB-2 (Homo sapiens) (P04626 whole entry, looked up): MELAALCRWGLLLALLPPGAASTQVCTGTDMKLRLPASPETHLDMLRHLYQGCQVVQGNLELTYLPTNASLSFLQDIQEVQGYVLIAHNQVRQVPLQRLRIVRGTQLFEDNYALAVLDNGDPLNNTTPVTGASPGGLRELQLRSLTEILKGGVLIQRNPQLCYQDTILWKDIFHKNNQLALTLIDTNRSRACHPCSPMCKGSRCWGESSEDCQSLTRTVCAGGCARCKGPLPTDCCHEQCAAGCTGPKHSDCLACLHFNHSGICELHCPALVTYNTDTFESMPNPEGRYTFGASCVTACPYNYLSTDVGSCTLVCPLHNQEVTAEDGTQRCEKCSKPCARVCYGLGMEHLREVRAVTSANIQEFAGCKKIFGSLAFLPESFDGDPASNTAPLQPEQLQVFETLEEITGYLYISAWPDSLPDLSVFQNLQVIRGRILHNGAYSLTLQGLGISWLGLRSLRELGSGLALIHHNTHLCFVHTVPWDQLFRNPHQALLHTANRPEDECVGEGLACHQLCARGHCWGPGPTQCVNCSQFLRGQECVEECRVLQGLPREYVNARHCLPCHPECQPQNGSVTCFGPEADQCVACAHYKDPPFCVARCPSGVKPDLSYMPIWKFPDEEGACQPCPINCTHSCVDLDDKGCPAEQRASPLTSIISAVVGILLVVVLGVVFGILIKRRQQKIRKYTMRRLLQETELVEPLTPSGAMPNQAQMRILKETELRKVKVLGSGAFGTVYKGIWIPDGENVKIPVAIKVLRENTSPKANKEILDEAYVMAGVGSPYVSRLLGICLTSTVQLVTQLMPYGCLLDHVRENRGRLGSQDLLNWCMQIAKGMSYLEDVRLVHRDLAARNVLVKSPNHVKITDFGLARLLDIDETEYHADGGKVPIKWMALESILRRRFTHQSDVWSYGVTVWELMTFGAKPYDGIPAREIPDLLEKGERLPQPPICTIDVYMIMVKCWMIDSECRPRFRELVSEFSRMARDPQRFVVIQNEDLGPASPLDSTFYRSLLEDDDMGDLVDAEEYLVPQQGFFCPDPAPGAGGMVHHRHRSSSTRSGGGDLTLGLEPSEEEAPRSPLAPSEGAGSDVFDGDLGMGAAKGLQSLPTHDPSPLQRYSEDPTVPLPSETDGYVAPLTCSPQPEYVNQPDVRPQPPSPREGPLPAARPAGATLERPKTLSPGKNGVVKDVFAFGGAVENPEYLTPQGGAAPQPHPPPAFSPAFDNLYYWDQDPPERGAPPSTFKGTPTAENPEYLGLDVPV

Row | SMILES | viability [1] | Her2 level [2] | viability [3] | viability [4] | viability [5] | differential viability (reversal) ([6]; H69AR cells + 2 uM doxorubicin) | viability [6, 9] | viability [6, 10] | inhibition [7] | inhibition [8]
1 | CC(C)CCNC(=O)NC(=O)CN1C(=O)NC2(CCCCC2)C1=O | 90% | 120% (inactive) | 90% (inactive) | 104% (inactive) | 96.9% (inactive) | -4.12% (inactive) | 101% | 96.9% | 1.32% (inactive) | 10.9% (inactive)
2 | CC1(C)Cc2noc(N)c2C(C)(C)N1OC(=O)c1ccco1 | 118% | 82.5% (inactive) | 118% (inactive) | 93.1% (inactive) | 94.5% (inactive) | 2.83% (inactive) | 91.7% | 94.5% | -3.55% (inactive) | 3.81% (inactive)
3 | Cc1nc2ccc(NC(=O)N3CCOCC3)cc2s1 | 87.5% | 79.5% (inactive) | 87.5% (inactive) | 93.8% (inactive) | 89.8% (inactive) | 4.26% (inactive) | 85.6% | 89.8% | -4.34% (inactive) | -1.27% (inactive)
4 | O=C1OCc2cc(NC(=O)C3CCCO3)ccc21 (stereo not given) | 92.5% | 122% (inactive) | 92.5% (inactive) | 101% (inactive) | 104% (inactive) | -0.78% (inactive) | 105% | 104% | 1.84% (inactive) | -1.83% (inactive)
5 | O=C(NCc1ccco1)C1CCN(C(=O)c2cc3sccc3n2Cc2ccc(F)cc2)CC1 | 94.5% | 62.5% (inactive) | 94.5% (inactive) | 56.1% (inactive) | 67.1% (inactive) | -6.56% (inactive) | 73.7% | 67.1% | -5.87% (inactive) | 5.74% (inactive)
6 | O=C(CCCCCN1C(=O)CCC1=O)NCc1ccccc1 | 103% | 73% (inactive) | 103% (inactive) | 100% (inactive) | 98.2% (inactive) | 13.5% (inactive) | 84.7% | 98.2% | -7.97% (inactive) | 4.13% (inactive)
7 | CC1CCCC(C(=O)OCc2ccccc2)N1 (stereo not given) | 119% | 94% (inactive) | 119% (inactive) | 102% (inactive) | 97.2% (inactive) | 6.15% (inactive) | 91% | 97.2% | -2.63% (inactive) | -1.11% (inactive)
8 | O=C(O)CC1CCCC(c2ccccc2)C1=O (stereo not given) | 97% | 110% (inactive) | 97% (inactive) | 108% (inactive) | 99.6% (inactive) | 6.58% (inactive) | 93% | 99.6% | -6.4% (inactive) | -9.35% (inactive)
9 | CCOC(=O)CSc1nc2cc(C(=O)NCc3ccco3)ccc2c(=O)n1-c1ccc(F)cc1 | 86.5% | 105% (inactive) | 86.5% (inactive) | 71.4% (inactive) | 87.5% (inactive) | 12% (inactive) | 75.6% | 87.5% | -0.93% (inactive) | 12.8% (inactive)
10 | Cc1cc(C)nc(NC(=O)c2c(-c3c(Cl)cccc3Cl)noc2C)n1 | 84% | 98.5% (inactive) | 84% (inactive) | 94% (inactive) | 85.1% (inactive) | -5.23% (inactive) | 90.3% | 85.1% | -7.73% (inactive) | -6.03% (inactive)
11 | CCN(CC)CCCn1c(=S)[nH]c2cc(Cl)ccc2c1=O | 101% | 96% (inactive) | 101% (inactive) | 106% (inactive) | 97% (inactive) | 6.63% (inactive) | 90.4% | 97% | -6.27% (inactive) | 1.8% (inactive)
12 | COc1cccc(-c2noc(-c3cccs3)n2)c1 | 96.5% | 87% (inactive) | 96.5% (inactive) | 75.1% (inactive) | 81.5% (inactive) | -29.2% (inactive) | 111% | 81.5% | 2.08% (inactive) | -4.29% (inactive)
13 | Nc1nc(-c2ccccc2Br)cs1 | 91.5% | 96.5% (inactive) | 91.5% (inactive) | 86.3% (inactive) | 91.5% (inactive) | 9.75% (inactive) | 81.8% | 91.5% | -0.66% (inactive) | -8.55% (inactive)
14 | O=C(NCCC1=CCCCC1)N[C@@H](Cc1ccccc1)C(=O)O | 104% | 114% (inactive) | 104% (inactive) | 100% (inactive) | 108% (inactive) | 14.2% (inactive) | 93.5% | 108% | 0.13% (inactive) | 0.16% (inactive)
15 | Cc1cc(NS(=O)(=O)c2ccc(Nc3nc(-c4sc(N)nc4C)cs3)cc2)no1 | 104% | 116% (inactive) | 104% (inactive) | 75.5% (inactive) | 98% (inactive) | 9.14% (inactive) | 88.8% | 98% | -4.08% (inactive) | -4% (inactive)
